Experiment [1] deals with Haemophilus influenzae. Kind of experiment: Antimicrobial activity against Haemophilus influenzae ATCC 19418 after 24 hrs by broth microdilution method. It counts as functional. Particulars: ATCC 19418, 24 h. Summed up:
(§1)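 Broth dilution method. H. influenzae grown in Haemophilus Test Medium, other bacteria in Mueller Hinton Broth. Compounds dissolved in DMSO and diluted in growth medium. Incubated 24 h at 37 °C. MIC is the lowest concentration inhibiting reproduction of the organism. Drug-free tubes served as growth controls, organism-free tubes as purity controls, and solvent-only tubes as controls.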
On the technique in general: Broth dilution looks for growth in wells or tubes with falling amounts of substance.

Experiment [2] concerns Acinetobacter baumannii. Kind of experiment: Antimicrobial activity against Acinetobacter baumannii ATCC 19606 after 24 hrs by broth microdilution method. It counts as functional. Particulars: ATCC 19606, 24 h. A digest of the protocol: as §1
The subject of experiment [3] is Acinetobacter baumannii. The experiment is described as follows: Antimicrobial activity against quinolone and penicillin-resistant Acinetobacter baumannii after 24 hrs by broth microdilution method. It counts as functional. A digest of the protocol: (§2)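 Broth dilution in Mueller Hinton Broth; compounds dissolved in DMSO and diluted in growth medium. […] Drug-free tubes served as growth controls and organism-free tubes as purity controls, with solvent-only controls included. Ciprofloxacin, levofloxacin, moxifloxacin and gemifloxacin were the reference drugs.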

Experiment [4] deals with Staphylococcus epidermidis. Kind of experiment: Antimicrobial activity against Staphylococcus epidermidis ATCC 12228 after 24 hrs by broth microdilution method. It is filed as functional. Particulars: ATCC 12228, 24 h. Summed up: as §1
For experiment [5], the system named is Pseudomonas aeruginosa. The experiment is described as follows: Antimicrobial activity against quinolone and penicillin-resistant Pseudomonas aeruginosa after 24 hrs by broth microdilution method. It is filed as functional. Summed up:
as §2

Experiment [6] has as its system Staphylococcus epidermidis. The experiment is described as follows: Antimicrobial activity against quinolone and penicillin-resistant Staphylococcus epidermidis SER after 24 hrs by broth microdilution method. It is filed as functional. Summed up:
as §2

Experiment [7] has as its system Pseudomonas aeruginosa. Kind of experiment: Antimicrobial activity against Pseudomonas aeruginosa ATCC 9027 after 24 hrs by broth microdilution method. It is filed as functional. Particulars: ATCC 9027, 24 h. A digest of the protocol: as §1
Experiment [8] relates to Staphylococcus aureus. Kind of experiment: Antimicrobial activity against Staphylococcus aureus ATCC 6538 after 24 hrs by broth microdilution method. The settings on record: ATCC 6538, 24 h. It counts as functional. A digest of the protocol: as §1
Experiment [9] relates to Staphylococcus aureus. The experiment is described as follows: Antimicrobial activity against quinolone and penicillin-resistant Staphylococcus aureus SAR72 after 24 hrs by broth microdilution method. It is filed as functional. The settings on record: SAR72, 24 h. A digest of the protocol: as §2
Experiment [10] relates to Staphylococcus aureus. The experiment is described as follows: Antimicrobial activity against quinolone and penicillin-resistant Staphylococcus aureus SAR4790 after 24 hrs by broth microdilution method. It counts as functional. Particulars: SAR4790, 24 h. Summed up:
as §2

Experiment [11] has as its system Escherichia coli. The experiment is described as follows: Antimicrobial activity against Escherichia coli ATCC 8739 after 24 hrs by broth microdilution method. It is filed as functional. The settings on record: ATCC 8739, 24 h. Summed up: as §1
Experiment [12] relates to Bacillus subtilis. Kind of experiment: Antimicrobial activity against Bacillus subtilis ATCC 6633 after 24 hrs by broth microdilution method. It is filed as functional. The settings on record: ATCC 6633, 24 h. A digest of the protocol: as §1
Experiment [13] concerns Escherichia coli. Kind of experiment: Antimicrobial activity against quinolone and penicillin-resistant Escherichia coli after 24 hrs by broth microdilution method. It is filed as functional. A digest of the protocol:
as §2

Experiment [14] can be described thus: Inhibition of Escherichia coli DNA gyrase-mediated supercoiling of pBR322 using bromothymol blue by electrophoresis. Summed up:
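E. coli gyrase supercoiling of relaxed pBR322 in 35 mM Tris–HCl pH 7.5, 24 mM KCl, 4 mM MgCl2, 2 mM DTT, 1.8 mM spermidine, 1 mM ATP, 6.5% glycerol, 0.1 mg/mL albumin. Incubated 30 min at 37 °C, stopped with chloroform/isoamyl alcohol, run on 1% agarose and gel-quantitated. IC50 is the concentration halving supercoiling versus drug-free control. ≥3 independent experiments.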

Experiment [15] can be described thus: Inhibition of Escherichia coli DNA topoisomerase-4-mediated decatenation of kinetoplast DNA by electrophoresis.
Experiment [16] is described as follows: Cytotoxicity against human HDF after 72 hrs by MTT assay. It counts as cell-based. Summed up: (§3)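 Cells kept in medium with 2 mM glutamine and 10% FBS at 37 °C, 5% CO2. Compounds dissolved in DMSO just before addition (final ≤0.1% v/v; same solvent in controls). After 72 h exposure, viability read by MTT. Triplicates, ≥3 independent experiments. Dose–response fitted with single or double Hill functions; IC50 extrapolated from curves.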
In general terms: Tetrazolium dyes change colour on reduction, which living cells bring about.

The subject of experiment [17] is A549. Kind of experiment: Cytotoxicity against human A549 cells after 72 hrs by MTT assay. It is filed as functional, cell-based. Particulars: A549, 72 h. Summed up:
as §3

The test system of experiment [18] is MCF7. The experiment is described as follows: Cytotoxicity against human MCF7 cells after 72 hrs by MTT assay. It counts as functional, cell-based. Particulars: MCF7, 72 h. Summed up:
as §3

Our source for the MIC and IC50 values is ChEMBL document CHEMBL1212890, “Synthesis and biological evaluation of tetracyclic fluoroquinolones as antibacterial and anticancer agents” (Bioorg Med Chem, 2010).

The structures appear in SMILES notation. Converted amounts (≈) assume the structure as drawn. The source made the active and inactive calls. The calls are words filed in the database; no cut-off is given here.

`CO/N=C1\CN(c2nc3c(cc2F)c(=O)c(C(=O)O)cn3C2CC2)CC1CN` (centres undefined) [GEMIFLOXACIN]: the MIC in [1] is 0.015 mg/L (≈ 0.0385 µM); in experiment [2] it was 0.3 mg/L (≈ 0.77 µM); in experiment [3] it was 100 mg/L (≈ 257 µM); in [4] it was 0.015 mg/L (≈ 0.0385 µM); in experiment [5], more than 100 mg/L; in [6], 50 mg/L (≈ 128 µM). Besides, the MIC turned out to be 0.07 mg/L (≈ 0.18 µM) in experiment [7]; 0.015 mg/L (≈ 0.0385 µM) in experiment [8]; 6 mg/L (≈ 15.4 µM) in experiment [9]; 50 mg/L (≈ 128 µM) in experiment [10]; 0.015 mg/L (≈ 0.0385 µM) in experiment [11]; 0.007 mg/L (≈ 0.018 µM) in experiment [12]. The compound further gave an MIC in experiment [13] of 50 mg/L (≈ 128 µM).

What is called IC50 is the concentration needed to halve the response being measured. `COc1c(N2C[C@@H]3CCCN[C@@H]3C2)c(F)cc2c(=O)c(C(=O)O)cn(C3CC3)c12` [MOXIFLOXACIN]: the IC50 in [14] was determined as 0.85 mg/L (≈ 2.12 µM); in experiment [15] it was 5 mg/L (≈ 12.5 µM). In addition, the MIC in [1] was 0.03 mg/L (≈ 0.0747 µM); in experiment [2], 0.15 mg/L (≈ 0.374 µM); in experiment [3] it was 50 mg/L (≈ 125 µM); in experiment [4], 0.07 mg/L (≈ 0.174 µM); in experiment [5], more than 100 mg/L; in [6], 50 mg/L (≈ 125 µM). Further, the MIC in experiment [7] was found to be 0.7 mg/L (≈ 1.74 µM); in experiment [8] it was 0.03 mg/L (≈ 0.0747 µM); in experiment [9] it was 12 mg/L (≈ 29.9 µM); in [10] it was 50 mg/L (≈ 125 µM); in experiment [11], 0.03 mg/L (≈ 0.0747 µM); in [12], 0.015 mg/L (≈ 0.0374 µM).

`C[C@H]1COc2c(N3CCN(C)CC3)c(F)cc3c(=O)c(C(=O)O)cn1c23.C[C@H]1COc2c(N3CCN(C)CC3)c(F)cc3c(=O)c(C(=O)O)cn1c23.O` [LEVOFLOXACIN]: the MIC was 0.15 mg/L in [1]; 0.15 mg/L in [2]; more than 100 mg/L in experiment [3]; 0.15 mg/L in experiment [4]; 50 mg/L in experiment [5]; more than 100 mg/L in experiment [6]. The MIC in experiment [7] stood at 0.3 mg/L; in [8] it was 0.07 mg/L; in experiment [9], 25 mg/L; in experiment [10] it was 100 mg/L; in experiment [12], 0.03 mg/L; in experiment [13], 25 mg/L.

With `O=C(O)c1cn(C2CC2)c2cc(N3CCNCC3)c(F)cc2c1=O` [CIPROFLOXACIN], the IC50 in experiment [14] was 0.34 mg/L (≈ 1.03 µM); in experiment [15], 4.6 mg/L (≈ 13.9 µM). The MIC was 0.15 mg/L (≈ 0.453 µM) in [1]; 0.7 mg/L (≈ 2.11 µM) in experiment [2]; more than 100 mg/L in [3]; 0.07 mg/L (≈ 0.211 µM) in [4]; 100 mg/L (≈ 302 µM) in [6]; 0.07 mg/L (≈ 0.211 µM) in experiment [7]. Also, the MIC was 0.3 mg/L (≈ 0.905 µM) in experiment [8], 100 mg/L (≈ 302 µM) in experiment [9], more than 100 mg/L in experiment [10] and 0.03 mg/L (≈ 0.0905 µM) in experiment [12].

Consider `O=C(O)c1cn(C2CC2)c2c(cc(F)c3c4ccccc4[nH]c32)c1=O`, for which the half-maximal inhibitory concentration (IC50) is more than 10 µM in experiment [16]; 1.7 mg/L (≈ 5.05 µM) in experiment [14]; 35 mg/L (≈ 104 µM) in experiment [15]; 6.4 µM in experiment [17]; 3.6 µM in experiment [18]. Further, the MIC was 0.03 mg/L (≈ 0.0892 µM) in experiment [1]; 12 mg/L (≈ 35.7 µM) in experiment [2]; more than 100 mg/L in [3]; 0.15 mg/L (≈ 0.446 µM) in experiment [4]; more than 100 mg/L in experiment [6]; more than 100 mg/L in experiment [7]. Moreover, the MIC was 0.3 mg/L (≈ 0.892 µM) in [8]; 12 mg/L (≈ 35.7 µM) in experiment [9]; more than 100 mg/L in experiment [10]; 50 mg/L (≈ 149 µM) in experiment [11]; 0.015 mg/L (≈ 0.0446 µM) in [12]; more than 100 mg/L in experiment [13]. For the same compound, the MIC entry in experiment [5] was “inactive”.
